# Compound activity (PubChem BioAssay)
# APP 5'UTR act: activates APP 5'UTR luciferase reporter. SH-SY5Y APP 5'UTR luciferase reporter, luminescence; zero percent = DMSO vehicle wells. 190,000 compounds, 1% hits. activation, % at 2 µM;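 active means activation above a set limit, based on mean plus 3 SD of controls, cut at about 140% in these data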
# STAT1 inh: reduces IFN-gamma driven STAT1 reporter signal; AID 920; inhibition, % at 5.5 µM; 200,000 compounds, 0.35% hits; NIH 3T3 STAT1-luciferase reporter, luminescence;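 active means inhibition above a set limit, the mean inhibition across all tested compounds plus 3 SD, cut at about 34% in these data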
# STAT3 act: activators of IL-6 induced STAT3 signaling. U3A cells, IL-6 STAT3-luciferase reporter, luminescence; 100% = signal with IL-6 EC80 alone. activation (% of control), % at 5.6 µM. 190,000 compounds, 0.91% hits;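 active means activation above the screen-wide mean of compound activation plus 3 SD, cut at about 130% in these data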
#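 Material: human STAT1-deficient U3A cells with stable STAT3-luciferase reporter / Probe or stimulus: IL-6 stimulus at 33 ng/mL final / Schedule: 1 h compound pre-exposure, 6 h IL-6 stimulation, 37 °C / Technique: luminescence / Read-out basis: percent of IL-6-only median luminescence / Control set: IL-6-only high control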
# STAT1 act: STAT1 signaling activation; NIH 3T3 STAT1-luciferase reporter, IFN-gamma, luminescence; 100% = IFN-gamma alone, no compound; activation (% of control), % at 5.5 µM; 200,000 compounds, 2.6% hits; AID 932;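 active means activation above the screen-wide mean activation plus 3 SD, cut at about 130% in these data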
# NF-kB expr up: NF-kB expression increase, human neuronal cells. AID 1239. NF-kB reporter expression; active compounds read high. 190,000 compounds, 1.6% hits. fold change at 12.5 µM; in the data active means fold change above about 3.3
# STAT3 inh: reduces IL-6 driven STAT3 reporter signal | U3A cells, IL-6 STAT3-luciferase reporter, luminescence; host cell line lacks STAT1 | inhibition, % at 5.5 µM | 190,000 compounds, 0.89% hits;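 active means inhibition above the mean inhibition across all screened compounds plus 3 SD, cut at about 44% in these data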
# A number is an active result; 0 = inactive; - = no result shown. A selection: hits, their analogues and other compounds. The true share with any hit is near 4.9%.
SMILES,APP 5'UTR act,STAT1 inh,STAT3 act,STAT1 act,NF-kB expr up,STAT3 inh
O=C(NN=C1CCC(=NNC(=O)c2ccccn2)CC1)c1ccccn1,171,0,0,138,0,0
CN1CCN(C(=S)NCCc2ccccc2)CC1,0,0,0,0,0,0
O=C(Cc1ccc([N+](=O)[O-])cc1)Nc1nnc(C2CC2)s1,0,0,0,0,0,0
CN(C)c1ccc(/C=C(\C#N)c2ccccn2)cc1,0,54,0,0,0,99
O=C(Nc1ccccc1)c1ccc2c(c1)OCCO2,0,0,0,146,5.5,0
COc1ccc(OC(=O)c2ccncc2)cc1,0,0,0,0,0,0
O=C(CCc1ccccc1)Nc1cccc(NC(=O)CCc2ccccc2)c1,0,0,0,0,0,0
O=C(NC(=S)Nc1nc2ccc(F)cc2s1)c1ccco1,0,0,157,130,0,0
O=C1CCCCC1C(=O)c1cn(-c2ccc(Cl)c(Cl)c2)nn1 (configuration not stated),0,0,0,129,0,0
O=C(Nc1ccccc1F)c1ccc(CSc2ncccn2)cc1,155,0,0,138,0,0
CN(C)/C=N/C(=S)Nc1ccc(Cl)cc1Cl,0,0,0,131.8,0,0
O=C(Nc1ccccc1O)c1c(O)c2c([nH]c1=O)CCCC2,0,0,0,0,4.49,0
Cc1cccc(C)c1NC(=O)C1c2cccc[n+]2CC(=O)N1Cc1cccs1 (configuration not stated),0,0,0,0,0,0
Cc1ccc(C2=NNC(c3ccc(Cl)cc3)=Nc3ccccc32)o1,-,0,0,0,0,0
CCCc1nc(Nc2nc3ccccc3o2)nc(C)c1C(=O)OCC,0,0,0,144.4,0,0
COC(=O)c1ccc(COc2ccc(/C=N/N3CCN(C)CC3)cc2)cc1,0,0,0,136,0,0
O=C(NC(=S)Nc1ccc(Cc2ccncc2)cc1)c1ccc(F)cc1,0,0,0,0,0,0
O=C(Nc1ccc2c(c1)OCCO2)c1cncc(Br)c1,157,0,0,0,4.9,0
O=C(CCc1ccc(Oc2cc([N+](=O)[O-])cc([N+](=O)[O-])c2)cc1)N1CCCCC1,-,0,0,0,0,0
COc1cccc(C(=O)N=c2sc3cc(S(C)(=O)=O)ccc3n2C)c1,0,0,0,132,0,0
Cc1cccc(/C=N/n2c(-c3cc(-c4ccccc4)n[nH]3)n[nH]c2=S)c1,0,0,0,0,0,0
Cc1cc(C)nc(Sc2nc(C)nc3c2oc2ccccc23)n1,0,0,0,0,7.44,0
CCOC(=O)c1sc(NC(=O)CCN2C(=O)c3cccc([N+](=O)[O-])c3C2=O)c(C(=O)OCC)c1C,0,0,0,0,0,0
COc1ccc2nc(SCC(=O)c3ccco3)[nH]c2c1,0,0,0,130,0,0
CCCN(c1ccc(C(C)C)cc1)S(=O)(=O)c1c(C)noc1C,0,0,0,0,0,0
SMILES,APP 5'UTR act,STAT1 inh,STAT3 act,STAT1 act,NF-kB expr up,STAT3 inh
CCc1ccc(-c2cn3nc(C)c(C)nc3n2)cc1,0,85.1,0,0,0,110.5
COc1ccc2c(c1OC)C(=O)N1c3ccccc3SC21 (configuration not stated),0,0,0,148.9,0,0
Cc1nc2cc(-c3ccccc3)sc2c(=O)n1N,0,86,0,0,0,99
COCn1c(COc2ccc3ccccc3c2)nc2ccccc21,0,0,0,137.9,3.91,0
CN(C)c1cccc(C(=O)Nc2cc(C(F)(F)F)ccc2-n2cnc3ccccc32)c1,0,0,0,0,0,0
Cc1cc(N2CCN(C)CC2)n2cc(-c3ccc(F)cc3)nc2n1,0,0,0,0,0,0
CC(C)n1cnc2cc(NCc3nc4ccccc4n3C)ccc21,186,0,0,150,0,0
O=C(CN(C1CCCCC1)S(=O)(=O)c1ccc(Cl)cc1)NCc1ccncc1,0,0,0,0,0,0
N=C1C(c2nc3ccccc3s2)=C(O)CN1C1CCCCC1,0,0,0,147,0,0
COCCCn1nnnc1SCC(=O)Nc1ccc2c(c1)OCCO2,0,0,0,0,0,0
Nc1nc2c(s1)COc1ccccc1-2,0,0,0,0,0,0
O=C(/C(=C(\[O-])c1ccccc1)[n+]1ccc2ccccc2c1)c1ccc([N+](=O)[O-])cc1,0,0,0,0,0,0
O=C(Cn1cnc([N+](=O)[O-])n1)N/N=C/c1ccc2ccccc2c1,0,0,0,0,0,0
O=C(NC1CCCCC1)C(=S)NCCc1ccccc1,0,0,0,0,0,0
COc1ccc(N2C(=O)NC(NC(=O)c3cccnc3)(C(F)(F)F)C2=O)cc1 (configuration not stated),0,0,0,0,0,0
Cc1cccc(-n2ncc3c(NCc4ccco4)ncnc32)c1,0,0,0,130,0,0
COc1ccc2c(c1)CC/C(=C\Nc1ccc3c(c1)OCO3)C2=O,0,0,0,129.5,3.82,0
Nc1nc(-c2cccc(F)c2)cs1,0,0,0,0,3.4,0
CCn1nnnc1SCC(=O)Nc1ccc2c(c1)OCCO2,0,0,0,139,0,0
Cc1nnc2n(CCc3ccccc3)c(=O)c3c4c(sc3n12)CCCC4,0,0,0,0,-,0
COc1cccc(-c2nnc(NC(=O)C(C)C)o2)c1,0,0,0,0,0,0
S=c1[nH]nc(-c2cccs2)n1/N=C/c1c(Cl)cccc1Cl,0,0,0,0,0,0
O=C(Nc1ccccc1)c1ccc(CSc2ncccn2)cc1,152,0,0,139,0,0
CCCn1c(NC(=O)c2ccc(F)cc2)nc2ccccc21,0,0,0,0,0,0
CC(C)c1ccc(S(=O)(=O)/N=C2/C=CC(=O)c3ccccc32)cc1,0,0,135.1,0,-,0
SMILES,APP 5'UTR act,STAT1 inh,STAT3 act,STAT1 act,NF-kB expr up,STAT3 inh
O=C(Nc1cnn(Cc2ccc(F)cc2)c1)c1noc2c1CCCC2,0,0,0,129,0,0
FC(F)(F)c1cnc(NNC(=S)Nc2ccc(Cl)cc2)c(Cl)c1,0,0,0,0,0,0
Cc1ccc(C(=O)CSc2nsc(C)c2C#N)cc1,156,0,0,0,6,0
Cc1cc(/C=N/n2cnnc2)c(C)n1-c1ccc(OCc2ccc(Cl)cc2Cl)cc1,0,39.6,0,0,0,61.3
CN1CCN(Cc2cc(Cl)c3cccnc3c2OC(=O)c2cccs2)CC1,0,0,0,0,13.1,0
Cc1c(Br)c([N+](=O)[O-])nn1CC(=O)c1ccccc1,0,0,0,0,0,0
Cc1ccc(NC(=O)CN(C)C(=O)c2cc3ccccc3o2)cc1,0,0,0,0,0,0
